From ChEMBL document CHEMBL2146441, “2,6-Disubstituted imidazo[2,1-b][1,3,4]thiadiazoles: search for anticancer agents” (2012)

Assays:
Format in all cases: functional
Malme-3M [1] = experiment: Cytotoxicity against human MALME-3M cells assessed as cell growth at 10^-5 M after 48 hrs by SRB assay; settings: read-out: Activity
SK-MEL-2 = experiment: Cytotoxicity against human SK-MEL-2 cells assessed as cell growth at 10^-5 M after 48 hrs by SRB assay; settings: SK-MEL-2, 48 h, read-out: Activity
OVCAR-8 [2] = experiment: Cytotoxicity against human OVCAR8 cells assessed as cell growth at 10^-5 M after 48 hrs by SRB assay; settings: OVCAR-8, 48 h, read-out: Activity
SN12C = experiment: Cytotoxicity against human SN12C cells assessed as cell growth at 10^-5 M after 48 hrs by SRB assay; settings: read-out: Activity
Malme-3M [3] = experiment: Growth inhibition of human MALME-3M cells after 48 hrs by SRB assay; settings: for CC50: read-out: LC50 (the source's name)
Summary of the method: (§1)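 Adherent NCI-60 lines grown in RPMI 1640 with 5% FBS, seeded at 5000–40,000 cells/well, and preincubated 24 h at 37 °C, 5% CO2. Compound, stocked in DMSO, given either once at 10^-5 M or at five 10-fold dilutions for 48 h. Cells fixed with cold TCA (final 10%), stained with 0.4% SRB, and read at 515 nm. GI50 taken as 50% reduction in net protein increase versus time-zero and control plates.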

M14 = experiment: Growth inhibition of human M14 cells after 48 hrs by SRB assay; settings: M14, 48 h; summary of the method: as §1
SK-MEL-28 = experiment: Growth inhibition of human SK-MEL-28 cells after 48 hrs by SRB assay; settings: SK-MEL-28, 48 h; for CC50: read-out: LC50 (the source's name); summary of the method: as §1
A498 = experiment: Growth inhibition of human A498 cells after 48 hrs by SRB assay; settings: A498, 48 h
Summary of the method: (§2)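 Same 48 h NCI-60 five-dose SRB protocol. Adherent lines were fixed with cold TCA at 10% final; suspension lines such as CCRF-CEM were fixed with 16% final TCA. Stain was 0.4% SRB in 1% acetic acid for 10 min, solubilized in 10 mM Tris base and read at 515 nm. GI50 came from log concentration–growth curves, solving [(Ti−Tz)/(C−Tz)]×100 = 50.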

TK-10 = experiment: Growth inhibition of human TK10 cells after 48 hrs by SRB assay; settings: TK-10, 48 h; for CC50: read-out: LC50 (the source's name); summary of the method: as §1
BT-549 = experiment: Growth inhibition of human BT549 cells after 48 hrs by SRB assay; settings: BT-549, 48 h; for CC50: read-out: LC50 (the source's name); summary of the method: as §2
HOP-92 = experiment: Cytotoxicity against human HOP92 cells assessed as cell growth at 10^-7 M after 48 hrs by SRB assay; settings: HOP-92, 48 h, read-out: Activity
Summary of the method: (§3)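 NCI-60 five-dose screen. Cells were grown in RPMI 1640 with 5% FBS and seeded at 5000–40,000 cells/well according to doubling time. They were pre-incubated 24 h at 37 °C in 5% CO₂, and time-zero (Tz) plates were TCA-fixed at drug addition. Five 10-fold dilutions of DMSO stock were applied for 48 h. Read-out was SRB staining, 515 nm absorbance, with percent growth calculated versus Tz and untreated control.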

NCI-H322M [4] = experiment: Cytotoxicity against human NCI-H322M cells assessed as cell growth at 10^-7 M after 48 hrs by SRB assay; settings: read-out: Activity
HT-29 = experiment: Cytotoxicity against human HT-29 cells assessed as cell growth at 10^-7 M after 48 hrs by SRB assay; settings: HT-29, 48 h, read-out: Activity; summary of the method: as §3
SNB-19 = experiment: Cytotoxicity against human SNB19 cells assessed as cell growth at 10^-7 M after 48 hrs by SRB assay; settings: SNB-19, 48 h, read-out: Activity
SW-620 = experiment: Cytotoxicity against human SW620 cells assessed as cell growth at 10^-4 M after 48 hrs by SRB assay; settings: SW-620, 48 h, read-out: Activity
UACC-257 = experiment: Cytotoxicity against human UACC257 cells assessed as cell growth at 10^-4 M after 48 hrs by SRB assay; settings: UACC-257, 48 h, read-out: Activity
UO-31 = experiment: Cytotoxicity against human UO31 cells assessed as cell growth at 10^-4 M after 48 hrs by SRB assay; settings: UO-31, 48 h, read-out: Activity
OVCAR-8 [5] = experiment: Cytotoxicity against human OVCAR8 cells assessed as cell growth at 10^-7 M after 48 hrs by SRB assay; settings: OVCAR-8, 48 h, read-out: Activity
DU-145 = experiment: Cytotoxicity against human DU145 cells assessed as cell growth at 10^-7 M after 48 hrs by SRB assay; settings: DU-145, 48 h, read-out: Activity
Summary of the method: (§4)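 NCI-60 screen: lines kept in RPMI 1640 with 5% FBS, seeded at 5000–40,000 cells/well by doubling time, preincubated 24 h at 37 °C in 5% CO2. Time-zero plates TCA-fixed at drug addition. DMSO stocks diluted in medium, 48 h exposure. Fixation in cold TCA (final 10% adherent, 16% suspension), 0.4% SRB stain, solubilised in 10 mM Tris base, A515. Percent growth computed against control and time-zero.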

MCF7 = experiment: Cytotoxicity against human MCF7 cells assessed as cell growth at 10^-7 M after 48 hrs by SRB assay; settings: MCF7, 48 h, read-out: Activity
SF-539 = experiment: Cytotoxicity against human SF539 cells assessed as cell growth at 10^-8 M after 48 hrs by SRB assay; settings: SF-539, 48 h, read-out: Activity
786-0 = experiment: Cytotoxicity against human 786-0 cells assessed as cell growth at 10^-8 M after 48 hrs by SRB assay; settings: 786-0, 48 h, read-out: Activity; summary of the method: as §4
PC-3 = experiment: Cytotoxicity against human PC3 cells assessed as cell growth at 10^-8 M after 48 hrs by SRB assay; settings: PC-3, 48 h, read-out: Activity
SNB-75 = experiment: Cytotoxicity against human SNB75 cells assessed as cell growth at 10^-6 M after 48 hrs by SRB assay; settings: SNB-75, 48 h, read-out: Activity
LOX IMVI = experiment: Cytotoxicity against human LOXIMVI cells assessed as cell growth at 10^-6 M after 48 hrs by SRB assay; settings: read-out: Activity
MDA-MB-435 = experiment: Cytotoxicity against human MDA-MB-435 cells assessed as cell growth at 10^-6 M after 48 hrs by SRB assay; settings: MDA-MB-435, 48 h, read-out: Activity
NCI-H322M [6] = experiment: Growth inhibition of human NCI-H322M cells after 48 hrs by SRB assay; settings: for CC50: read-out: LC50 (the source's name); summary of the method: as §1
NCI-H460 = experiment: Growth inhibition of human NCI-H460 cells after 48 hrs by SRB assay; settings: NCI-H460, 48 h; for CC50: read-out: LC50 (the source's name); summary of the method: as §1

Structure (SMILES): COc1ccc(-c2nn3cc(-c4cccc(N)c4)nc3s2)cc1
- growth at 10 µM (Malme-3M [1]): -16%
- growth at 10 µM (SK-MEL-2): 39%
- growth at 10 µM (OVCAR-8 [2]): 31%
- growth at 10 µM (SN12C): 36%
- GI50 (Malme-3M [3]): 1.74 µM
- TGI (Malme-3M [3]): 6.5 µM
- CC50 (Malme-3M [3]): 47.3 µM
- GI50 (M14): 5.48 µM
- LC50 (concentration killing 50% of cells) (M14): 90.1 µM
- TGI (M14): 24.5 µM
- GI50 (SK-MEL-28): 3.76 µM
- TGI (SK-MEL-28): 26 µM
- CC50 (SK-MEL-28): > 100 µM
- GI50 (A498): 1.11 µM
- LC50 (concentration giving 50% net cell kill) (A498): 45.2 µM
- TGI (A498): 5.73 µM
- GI50 (TK-10): 7.56 µM
- TGI (TK-10): 37.4 µM
- CC50 (TK-10): > 100 µM
- GI50 (BT-549): 3.88 µM
- TGI (BT-549): 30.8 µM
- CC50 (BT-549): > 100 µM
- growth at 0.1 µM (HOP-92): 53%
- growth at 0.1 µM (NCI-H322M [4]): 95%
- growth at 0.1 µM (HT-29): 100%
- growth at 0.1 µM (SNB-19): 90%
- growth at 100 µM (SW-620): -5%
- growth at 100 µM (UACC-257): 7%
- growth at 100 µM (UO-31): -63%
- growth at 0.1 µM (OVCAR-8 [5]): 107%
- growth at 0.1 µM (DU-145): 103%
- growth at 0.1 µM (MCF7): 78%
- growth at 0.01 µM (SF-539): 101%
- growth at 0.01 µM (786-0): 106%
- growth at 0.01 µM (PC-3): 91%
- growth at 1 µM (SNB-75): 52%
- growth at 1 µM (LOX IMVI): 77%
- growth at 1 µM (MDA-MB-435): 77%
- GI50 (NCI-H322M [6]): 7.15 µM
- TGI (NCI-H322M [6]): 87.2 µM
- CC50 (NCI-H322M [6]): > 100 µM
- GI50 (NCI-H460): 3.36 µM
- TGI (NCI-H460): 28.9 µM
- CC50 (NCI-H460): > 100 µM

Structure (SMILES): COc1ccc(-c2nn3cc(-c4ccc(O)cc4O)nc3s2)cc1
- growth at 10 µM (Malme-3M [1]): -30%
- growth at 10 µM (SK-MEL-2): 9%
- growth at 10 µM (OVCAR-8 [2]): 7%
- growth at 10 µM (SN12C): 7%
- GI50 (Malme-3M [3]): 1.32 µM
- TGI (Malme-3M [3]): 4.7 µM
- CC50 (Malme-3M [3]): > 100 µM
- GI50 (M14): 3.68 µM
- LC50 (concentration killing 50% of cells) (M14): > 100 µM
- TGI (M14): 18.1 µM
- GI50 (SK-MEL-28): 2.14 µM
- TGI (SK-MEL-28): 12.4 µM
- CC50 (SK-MEL-28): > 100 µM
- GI50 (A498): 0.365 µM
- LC50 (concentration giving 50% net cell kill) (A498): > 100 µM
- TGI (A498): 2.56 µM
- GI50 (TK-10): 3.46 µM
- TGI (TK-10): 17.4 µM
- CC50 (TK-10): > 100 µM
- GI50 (BT-549): 2.36 µM
- TGI (BT-549): 28.1 µM
- CC50 (BT-549): > 100 µM
- growth at 0.1 µM (HOP-92): 64%
- growth at 0.1 µM (NCI-H322M [4]): 83%
- growth at 0.1 µM (HT-29): 94%
- growth at 0.1 µM (SNB-19): 92%
- growth at 100 µM (SW-620): 6%
- growth at 100 µM (UACC-257): -5%
- growth at 100 µM (UO-31): -10%
- growth at 0.1 µM (OVCAR-8 [5]): 98%
- growth at 0.1 µM (DU-145): 96%
- growth at 0.1 µM (MCF7): 89%
- growth at 0.01 µM (SF-539): 105%
- growth at 0.01 µM (786-0): 97%
- growth at 0.01 µM (PC-3): 96%
- growth at 1 µM (SNB-75): 33%
- growth at 1 µM (LOX IMVI): 82%
- growth at 1 µM (MDA-MB-435): 76%
- GI50 (NCI-H322M [6]): 3.23 µM
- TGI (NCI-H322M [6]): > 100 µM
- CC50 (NCI-H322M [6]): > 100 µM
- GI50 (NCI-H460): 2.02 µM
- CC50 (NCI-H460): > 100 µM
